Among the data in ChEMBL document CHEMBL1125154, “An approach to trapping gamma-glutamyl radical intermediates proposed for vitamin K dependent carboxylase: alpha,beta-methyleneglutamic acid” (1990) are Carboxylase activity and Epoxide formation values, retold here.

Assay [1] deals with T1, Vitamin K-dependent gamma-carboxylase (Rattus norvegicus) (UniProt O88496).
T1 sequence (whole entry): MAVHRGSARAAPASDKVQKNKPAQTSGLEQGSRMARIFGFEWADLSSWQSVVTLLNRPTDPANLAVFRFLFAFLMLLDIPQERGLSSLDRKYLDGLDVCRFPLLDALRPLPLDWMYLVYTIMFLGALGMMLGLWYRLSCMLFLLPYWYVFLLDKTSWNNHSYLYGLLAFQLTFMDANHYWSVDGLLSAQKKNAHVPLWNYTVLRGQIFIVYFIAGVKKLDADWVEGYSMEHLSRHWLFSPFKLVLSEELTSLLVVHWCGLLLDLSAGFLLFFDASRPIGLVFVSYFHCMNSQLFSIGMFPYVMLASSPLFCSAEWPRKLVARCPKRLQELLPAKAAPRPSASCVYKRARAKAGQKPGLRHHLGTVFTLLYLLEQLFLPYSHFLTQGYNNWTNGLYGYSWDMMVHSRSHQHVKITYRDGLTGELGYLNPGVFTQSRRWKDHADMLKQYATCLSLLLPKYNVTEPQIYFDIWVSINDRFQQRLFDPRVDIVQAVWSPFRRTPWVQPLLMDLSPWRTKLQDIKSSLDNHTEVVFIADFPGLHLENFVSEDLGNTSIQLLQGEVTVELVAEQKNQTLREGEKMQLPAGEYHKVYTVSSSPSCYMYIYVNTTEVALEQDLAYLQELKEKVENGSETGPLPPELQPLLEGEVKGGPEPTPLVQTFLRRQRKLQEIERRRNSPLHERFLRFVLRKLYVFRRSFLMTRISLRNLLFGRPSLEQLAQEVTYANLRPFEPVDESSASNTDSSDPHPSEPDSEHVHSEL
Kind of assay: Inhibition of Vitamin K-dependent gamma-carboxylase was determined at a concentration of 5 mM, incubations were at 17 degree Centigrade for 60 minutes.

The target of assay [2] is T1, Vitamin K-dependent gamma-carboxylase (Rattus norvegicus). Briefly: Inhibition of Vitamin K-dependent gamma-carboxylase was determined at a concentration of 2 mM, incubations were at 17 degree Celsius for 30 minutes. Put shortly: (§1)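 Rat liver microsomes from vitamin K deficient animals were used, following the Wood and Suttie method. Carboxylation was read as ¹⁴CO₂ incorporation into the Glu-site substrate, in dpm. The cyclopropyl analogue was tested at 2 mM, the Glu-site substrate at 1 mM, each alone or combined. Incubation ran at 17 °C for 30 min. Values are mean ± SD of four values.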

Assay [3] has the same target. Briefly: Inhibition of vitamin K dependent carboxylase was determined at a concentration of 1 mM of compound along with 2 mM of 1-tert-Butoxycarbonylamino-2-carboxymethyl-cyclopropanecarboxylic acid benzyl ester. The procedure, abridged:
as §1

For assay [4] the target is unchanged. Briefly: Inhibition of Vitamin K-dependent gamma-carboxylase was determined at a concentration of 1 mM, incubations were at 17 degree Centigrade for 30 minutes. Put shortly:
as §1

Assay [5] is filed under the species Rattus norvegicus. Briefly: Epoxide formation was determined at a concentration of 0.5 mM incubation at 17 degree Celsius for 60 minutes. It is filed as functional. Put shortly:
(§2)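 Microsomes came from vitamin K deficient rats dosed with 1 mg phylloquinone (ic) 15 min before killing. Incubation ran at 17 °C for 60 min, with the analogue at 5 mM and/or the Glu-site substrate at 0.5 mM. To extract, 0.5 mL of mix was quenched with 2 volumes of 3:2 2-propanol–hexane, vortexed, held 15 min at 4 °C, and centrifuged. The hexane layer was dried under N₂ and epoxide reported as nmol. Values are mean ± SD of four values.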

Assay [6] deals with T1, Vitamin K-dependent gamma-carboxylase (Rattus norvegicus). Briefly: Inhibition of Vitamin K-dependent gamma-carboxylase was determined at a concentration of 0.5 mM, incubations were at 17 degree Celsius for 60 minutes.
The species named for assay [7] is Rattus norvegicus. Kind of assay: Epoxide formation was determined at a concentration 0.5 mM of compound along with 5 mM of 1-tert-Butoxycarbonylamino-2-carboxymethyl-cyclopropanecarboxylic acid benzyl ester. It is filed as functional. Put shortly: as §2
Assay [8] deals with T1, Vitamin K-dependent gamma-carboxylase (Rattus norvegicus). Kind of assay: Inhibition of vitamin K dependent carboxylase was determined at a concentration of 0.5 mM of compound along with 5 mM of 1-tert-Butoxycarbonylamino-2-carboxymethyl-cyclopropanecarboxylic acid benzyl ester. Put shortly:
(§3)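 Liver microsomal carboxylase came from vitamin K deficient rats. Activity was taken as ¹⁴CO₂ incorporation into the Glu-site substrate, in dpm. The analogue was present at 5 mM and/or the Glu-site substrate at 0.5 mM. Incubation ran at 17 °C for 60 min. Values are mean ± SD of four values.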

Assay [9] is filed under the species Rattus norvegicus. Briefly: Epoxide formation after incubation at 17 degree Celsius for 60 min (compounds tested the ratio of 5 mM 19 and 0.5 mM 20). It is filed as functional. Put shortly: as §2
The target of assay [10] is T1, Vitamin K-dependent gamma-carboxylase (Rattus norvegicus). Kind of assay: Vitamin K-dependent gamma-carboxylase activity was assayed in liver microsomes prepared from vitamin K deficient rats incubated at 17 degree Celsius for 60 min. The note with it: Microsome. The procedure, abridged: as §3
(Microsomes from liver hold many membrane-bound enzymes, among them those of drug oxidation.)

Assay [11] has the same target. Kind of assay: Vitamin K-dependent gamma-carboxylase activity was assayed in liver microsomes prepared from vitamin K deficient rats incubated at 17 degree Celsius for 30 min. Conditions: Microsome. The procedure, abridged:
as §1

The species named for assay [12] is Rattus norvegicus. Briefly: Epoxide formation after incubation at 17 degree Centigrade for 60 min. It is filed as functional. The procedure, abridged: as §2
The species entered for assay [13] is Rattus norvegicus. Briefly: Compound was evaluated for the epoxide formation at 5 mM incubations were at 17 degree Celsius for 60 minutes. It is filed as functional. The procedure, abridged:
as §2

Assay [14] concerns the target T1, Vitamin K-dependent gamma-carboxylase (Rattus norvegicus). Briefly: Vitamin K-dependent gamma-carboxylase activity was assayed in liver microsomes prepared from vitamin K deficient rats incubated at 17 degree Celsius for 60 min (compounds tested the ratio of 5 mM 19 and 0.5 mM 20). The note with it: Microsome. The procedure, abridged: as §3
Assay [15] shares this target. Briefly: Vitamin K-dependent gamma-carboxylase activity was assayed in liver microsomes prepared from vitamin K deficient rats incubated at 17 degree Celsius for 30 min (compounds tested the ratio of 2 mM 19 and 1 mM 20). Conditions: Microsome. The procedure, abridged: as §1

Turning to `CC(C)(C)OC(=O)NC1(C(=O)OCc2ccccc2)CC1CC(=O)O` (stereo not given) [listing 1 of 2 here], the Carboxylase activity worked out at 690 dpm in assay [1] and 300 dpm in assay [2].
Take `CC(C)(C)OC(=O)N[C@H](CCC(=O)O)C(=O)OCc1ccccc1`: the Carboxylase activity in assay [3] stood at 5770 dpm; in assay [4], 5800 dpm; in assay [6], 12600 dpm; in assay [8], 12200 dpm. Also, the Epoxide formation in [5] amounted to 7.1 nmol; in assay [7], 6.7 nmol.
For `CC(C)(C)OC(=O)NC(CCC(=O)O)C(=O)OCc1ccccc1.CC(C)(C)OC(=O)NC1(C(=O)OCc2ccccc2)CC1CC(=O)O` (stereo not given) [listing 1 of 2 here], in assay [9], the Epoxide formation was 6.7 nmol.
On to `CC(C)(C)OC(=O)NC(CCC(=O)O)C(=O)OCc1ccccc1` (stereo not given), for which the Carboxylase activity was 12600 dpm in [10] and 5800 dpm in [11]. For the same compound, the Epoxide formation in assay [12] came to 7.1 nmol.
Compound `CC(C)(C)OC(=O)NC1(C(=O)OCc2ccccc2)CC1CC(=O)O` (stereo not given) [listing 2 of 2 here] registered an Epoxide formation in [13] of 5.1 nmol.
With `CC(C)(C)OC(=O)NC(CCC(=O)O)C(=O)OCc1ccccc1.CC(C)(C)OC(=O)NC1(C(=O)OCc2ccccc2)CC1CC(=O)O` (stereo not given) [listing 2 of 2 here], the Carboxylase activity in assay [14] turned out to be 12200 dpm; in [15], 5770 dpm.
